# Results published in ChEMBL document CHEMBL5724801, “EUbOPEN Chemogenomics Library - Multiplex” (2024).
# Several values for one entry are separate records, joined by “and”; a condition that tells them apart may be missing. Equal entries are not always repeated.
# Test system: U2OS
# Assay: Multiplex assay against U2OS
# Assay type: toxicity, cell-based
# Details: human
# In short: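 With compound added, live cells were imaged on a CQ1 microscope at 37°C and 5% CO2; staining with Hoechst33342, BioTracker Green Microtubule Cytoskeleton Dye, MitoTracker Red and Annexin V Alexa Fluor 680 had been done at seeding. The CellPathfinder machine-learning gating scheme split cells into Hoechst high-intensity objects or normal cells, normal cells into healthy, pyknosed or fragmented nuclei, and pyknosed cells into mitotic or apoptotic. The tubulin, mitochondrial-mass and membrane-permeability phenotypes are per cents of healthy-nucleus cells.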
# [1] = 12 h, 1 µM, compound concentration 1 uM
# [2] = 12 h, 10 µM, compound concentration 10 uM
# [3] = 24 h, 1 µM, compound concentration 1 uM
# [4] = 24 h, 10 µM, compound concentration 10 uM
# [5] = 48 h, 1 µM, compound concentration 1 uM
# [6] = 48 h, 10 µM, compound concentration 10 uM
compound,measurement,setting,value
C[C@@H]1C[C@H]2[C@@H]3CCC4=CC(=O)C=C[C@]4(C)[C@@]3(F)[C@@H](O)C[C@]2(C)[C@@]1(O)C(=O)CO [DEXAMETHASONE],Population Apoptotic (%),[1],77% and 80%
same,Population Fragmented Nuclei (%),[1],21% and 20%
same,Population Healthy Nuclei (%),[1],70% and 75%
same,Population Hoechst High Intensity Objects (%),[1],2% and 0%
same,Population Membrane Permeable-Phenotype (%),[1],2% and 4%
same,Population Mitochondria Different-Phenotype (%),[1],0% and 1%
same,Population Mitotic Cells (%),[1],22% and 20%
same,Population Normal (%),[1],97% and 99%
same,Population Pyknosed Nuclei (%),[1],7% and 4%
same,Population Tubulin-Different-Phenotype (%),[1],1% and 3%
same,Total Cell Count,[1],238 and 124
same,Population Apoptotic (%),[2],80% and 84%
same,Population Fragmented Nuclei (%),[2],20% and 16%
same,Population Healthy Nuclei (%),[2],69% and 76%
same,Population Hoechst High Intensity Objects (%),[2],2% and 0%
same,Population Membrane Permeable-Phenotype (%),[2],6% and 7%
same,Population Mitochondria Different-Phenotype (%),[2],1% and 2%
same,Population Mitotic Cells (%),[2],19% and 15%
same,Population Normal (%),[2],97% and 100%
same,Population Pyknosed Nuclei (%),[2],9% and 7%
same,Population Tubulin-Different-Phenotype (%),[2],2% and 3%
same,Total Cell Count,[2],319
same,Population Apoptotic (%),[3],96% and 90%
same,Population Fragmented Nuclei (%),[3],19% and 18%
same,Population Healthy Nuclei (%),[3],71% and 73%
same,Population Hoechst High Intensity Objects (%),[3],2%
same,Population Membrane Permeable-Phenotype (%),[3],4% and 6%
same,Population Mitochondria Different-Phenotype (%),[3],2% and 0%
same,Population Mitotic Cells (%),[3],4% and 9%
same,Population Normal (%),[3],97%
same,Population Pyknosed Nuclei (%),[3],8% and 7%
same,Population Tubulin-Different-Phenotype (%),[3],2% and 4%
same,Total Cell Count,[3],288
same,Population Apoptotic (%),[4],82% and 75%
same,Population Fragmented Nuclei (%),[4],17% and 14%
same,Population Healthy Nuclei (%),[4],74% and 79%
same,Population Hoechst High Intensity Objects (%),[4],1% and 0%
same,Population Membrane Permeable-Phenotype (%),[4],6%
same,Population Mitochondria Different-Phenotype (%),[4],0% and 2%
same,Population Mitotic Cells (%),[4],17% and 25%
same,Population Normal (%),[4],98% and 99%
same,Population Pyknosed Nuclei (%),[4],7% and 5%
same,Population Tubulin-Different-Phenotype (%),[4],2%
same,Total Cell Count,[4],378 and 219
same,Population Apoptotic (%),[5],84% and 71%
same,Population Fragmented Nuclei (%),[5],20% and 17%
same,Population Healthy Nuclei (%),[5],72% and 74%
same,Population Hoechst High Intensity Objects (%),[5],1% and 2%
same,Population Membrane Permeable-Phenotype (%),[5],1% and 3%
same,Population Mitochondria Different-Phenotype (%),[5],1% and 3%
same,Population Mitotic Cells (%),[5],16% and 28%
same,Population Normal (%),[5],98% and 97%
same,Population Pyknosed Nuclei (%),[5],6% and 7%
same,Population Tubulin-Different-Phenotype (%),[5],0% and 4%
same,Total Cell Count,[5],391 and 186
same,Population Apoptotic (%),[6],92% and 86%
same,Population Fragmented Nuclei (%),[6],14% and 16%
same,Population Healthy Nuclei (%),[6],77% and 76%
same,Population Hoechst High Intensity Objects (%),[6],2%
same,Population Membrane Permeable-Phenotype (%),[6],4% and 5%
same,Population Mitochondria Different-Phenotype (%),[6],1% and 0%
same,Population Mitotic Cells (%),[6],7% and 13%
same,Population Normal (%),[6],97%
same,Population Pyknosed Nuclei (%),[6],8% and 7%
same,Population Tubulin-Different-Phenotype (%),[6],1%
same,Total Cell Count,[6],497 and 294
O=C(O)Cc1ccccc1Nc1c(Cl)cccc1Cl [DICLOFENAC],Population Apoptotic (%),[1],90% and 84%
same,Population Fragmented Nuclei (%),[1],15% and 13%
same,Population Healthy Nuclei (%),[1],78% and 76%
same,Population Hoechst High Intensity Objects (%),[1],5% and 0%
same,Population Membrane Permeable-Phenotype (%),[1],4% and 5%
same,Population Mitochondria Different-Phenotype (%),[1],4% and 2%
same,Population Mitotic Cells (%),[1],10% and 15%
same,Population Normal (%),[1],94% and 99%
same,Population Pyknosed Nuclei (%),[1],6% and 10%
same,Population Tubulin-Different-Phenotype (%),[1],4% and 2%
same,Total Cell Count,[1],164
same,Population Apoptotic (%),[2],75% and 72%
same,Population Fragmented Nuclei (%),[2],20% and 14%
same,Population Healthy Nuclei (%),[2],68% and 76%
same,Population Hoechst High Intensity Objects (%),[2],2% and 3%
same,Population Membrane Permeable-Phenotype (%),[2],8%
same,Population Mitochondria Different-Phenotype (%),[2],4% and 3%
same,Population Mitotic Cells (%),[2],25% and 27%
same,Population Normal (%),[2],97% and 96%
same,Population Pyknosed Nuclei (%),[2],11% and 9%
same,Population Tubulin-Different-Phenotype (%),[2],4% and 8%
same,Total Cell Count,[2],258
same,Population Apoptotic (%),[3],92% and 87%
same,Population Fragmented Nuclei (%),[3],15% and 19%
same,Population Healthy Nuclei (%),[3],76% and 70%
same,Population Hoechst High Intensity Objects (%),[3],4% and 3%
same,Population Membrane Permeable-Phenotype (%),[3],2% and 5%
same,Population Mitochondria Different-Phenotype (%),[3],2%
same,Population Mitotic Cells (%),[3],7% and 12%
same,Population Normal (%),[3],95% and 96%
same,Population Pyknosed Nuclei (%),[3],7% and 10%
same,Population Tubulin-Different-Phenotype (%),[3],2%
same,Total Cell Count,[3],191 and 165
same,Population Apoptotic (%),[4],72% and 81%
same,Population Fragmented Nuclei (%),[4],17% and 15%
same,Population Healthy Nuclei (%),[4],72% and 77%
same,Population Hoechst High Intensity Objects (%),[4],0% and 1%
same,Population Membrane Permeable-Phenotype (%),[4],3% and 5%
same,Population Mitochondria Different-Phenotype (%),[4],1% and 2%
same,Population Mitotic Cells (%),[4],27% and 18%
same,Population Normal (%),[4],99% and 98%
same,Population Pyknosed Nuclei (%),[4],10% and 7%
same,Population Tubulin-Different-Phenotype (%),[4],2% and 4%
same,Total Cell Count,[4],311 and 153
same,Population Apoptotic (%),[5],100% and 83%
same,Population Fragmented Nuclei (%),[5],17% and 15%
same,Population Healthy Nuclei (%),[5],71% and 70%
same,Population Hoechst High Intensity Objects (%),[5],4% and 3%
same,Population Membrane Permeable-Phenotype (%),[5],4%
same,Population Mitochondria Different-Phenotype (%),[5],2% and 4%
same,Population Mitotic Cells (%),[5],0% and 16%
same,Population Normal (%),[5],95% and 96%
same,Population Pyknosed Nuclei (%),[5],10% and 14%
same,Population Tubulin-Different-Phenotype (%),[5],2% and 4%
same,Total Cell Count,[5],271 and 216
same,Population Apoptotic (%),[6],86% and 100%
same,Population Fragmented Nuclei (%),[6],16% and 12%
same,Population Healthy Nuclei (%),[6],73% and 75%
same,Population Hoechst High Intensity Objects (%),[6],2% and 1%
same,Population Membrane Permeable-Phenotype (%),[6],6%
same,Population Mitochondria Different-Phenotype (%),[6],1%
same,Population Mitotic Cells (%),[6],13% and 0%
same,Population Normal (%),[6],97% and 98%
same,Population Pyknosed Nuclei (%),[6],10% and 11%
same,Population Tubulin-Different-Phenotype (%),[6],2% and 6%
same,Total Cell Count,[6],436 and 220
